Data from paper PMC5773961 (British Journal of Pharmacology, 2017).
≈ marks a conversion by molar mass, not a printed value. Like-named read-outs stand apart in the source and are kept apart here.

Assays:
[1] = system: benzodiazepine (BZD) receptor; conditions: ref Czernik et al., 1982; cited from earlier work
α6β3γ2 GABAA receptors = α6β3γ2 GABAA receptors (Rattus norvegicus, UniProt P30191+P63079); assay type: cell-based; conditions: for modulation of GABA EC3–5 currents in screening of compounds 5–9, in words: 10 μM compound, comparable to compound 3
Procedure, shortened: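 Oocytes (X. laevis, stage 5–6, defolliculated) received 2.5 ng of rat α6:β3:γ2 mRNA at 3:1:5, or γ2‐β3‐α6 triple plus β3‐α6 double concatemer cRNA at 1:1. Incubated ≥36 h at 18°C. TEVC at −60 mV, room temperature. Per-oocyte GABA EC3–5 co-applied with test compound(s) at various concentrations, 0.1% DMSO final. Hill fit for EC50. ≥3 oocytes from two batches.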

α1β3γ2 GABAA receptors = α1β3γ2 GABAA receptors (Rattus norvegicus, UniProt P62813+P63079); assay type: cell-based; conditions: for % modulation of GABA EC3–5 currents: 10 μM compound, control (GABA) = EC3–5
Procedure, shortened: (§1)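 Rat α and β3/γ2 subunit mRNA (2.5 ng total) injected into defolliculated stage 5–6 X. laevis oocytes. Ratio α:β3:γ2 was 1:1:5 for α1, α2, α3 and α5, and 3:1:5 for α4. Oocytes held ≥36 h at 18°C in NDE. TEVC was run at −60 mV at room temperature under 6 mL·min−1 NDE perfusion. Per-oocyte GABA EC3–5 co-applied with test compound in 0.1% DMSO final. ≥3 oocytes from two batches.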

[2] = system: αxβ3γ2 (x = 1–5) GABAA receptors; assay type: cell-based, rat
Procedure, shortened: as §1

α5β3γ2 GABAA receptors = α5β3γ2 GABAA receptors (Rattus norvegicus, UniProt P19969+P63079); assay type: cell-based
Procedure, shortened: as §1

[3] = Solubility limit in the assay buffer; assay type: physicochemical; conditions: aqueous buffer
[4] = system: αxβ3γ2 (x = 1–6) GABAA receptors; assay type: cell-based, rat
α1β3 receptors = α1β3 receptors (Rattus norvegicus, UniProt P62813+P63079); test: Two-electrode voltage clamp, α1β3 versus α1β3γ2 receptors; assay type: cell-based; conditions: independence from γ2 subunit
Procedure, shortened: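 Two-electrode voltage clamp of rat subunit mRNA-injected X. laevis oocytes, ≥36 h at 18°C in NDE (pH 7.5) before recording. Held at −60 mV at room temperature under continuous NDE flow. GABA titrated per oocyte to EC3–5 and co-applied with test compound, 0.1% DMSO final.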

[5] = system: αxβ3γ2 (x = 1–5) GABAA receptors; conditions: non‐α6, αxβ3γ2 receptors; 10 μM; ref Varagic et al., 2013a; cited from earlier work
α6+/γ2− BZ site = α6+/γ2− BZ site (Rattus norvegicus, UniProt P18508+P30191); test: Saturation binding of [3H]Ro15-4513 to rat cerebellar membranes; conditions: presence of diazepam, rat cerebellum, n=3
[6] = α6β3γ2, 1 μM compound, control (GABA) = EC3–5

α1β3γ2 GABAA receptors, sequence (P62813 28-455): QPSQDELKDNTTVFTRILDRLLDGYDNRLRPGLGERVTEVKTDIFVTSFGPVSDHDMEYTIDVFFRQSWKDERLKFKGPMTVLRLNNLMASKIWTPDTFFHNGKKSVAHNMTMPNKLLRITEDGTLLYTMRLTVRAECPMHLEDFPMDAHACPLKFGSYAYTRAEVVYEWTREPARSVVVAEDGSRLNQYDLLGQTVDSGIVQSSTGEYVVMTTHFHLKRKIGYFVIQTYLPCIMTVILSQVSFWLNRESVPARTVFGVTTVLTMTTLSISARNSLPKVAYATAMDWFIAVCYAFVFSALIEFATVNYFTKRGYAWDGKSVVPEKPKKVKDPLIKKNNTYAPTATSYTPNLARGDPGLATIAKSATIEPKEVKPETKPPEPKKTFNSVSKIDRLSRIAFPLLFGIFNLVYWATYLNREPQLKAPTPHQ
α1β3γ2 GABAA receptors, sequence (P63079 26-473): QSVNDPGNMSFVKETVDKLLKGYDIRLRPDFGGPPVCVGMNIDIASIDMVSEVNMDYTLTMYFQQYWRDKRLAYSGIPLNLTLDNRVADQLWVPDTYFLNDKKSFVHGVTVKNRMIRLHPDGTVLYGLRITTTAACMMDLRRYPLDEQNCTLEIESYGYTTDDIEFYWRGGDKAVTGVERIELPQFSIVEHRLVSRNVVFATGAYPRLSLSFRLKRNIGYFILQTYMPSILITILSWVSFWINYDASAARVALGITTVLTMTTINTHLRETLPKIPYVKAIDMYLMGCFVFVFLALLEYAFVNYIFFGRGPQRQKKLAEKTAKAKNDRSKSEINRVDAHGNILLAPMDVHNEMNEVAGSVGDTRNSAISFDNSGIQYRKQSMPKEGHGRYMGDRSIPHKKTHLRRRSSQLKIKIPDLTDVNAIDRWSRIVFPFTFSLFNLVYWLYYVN
α1β3γ2 GABAA receptors, sequence (P18508 39-466 partner): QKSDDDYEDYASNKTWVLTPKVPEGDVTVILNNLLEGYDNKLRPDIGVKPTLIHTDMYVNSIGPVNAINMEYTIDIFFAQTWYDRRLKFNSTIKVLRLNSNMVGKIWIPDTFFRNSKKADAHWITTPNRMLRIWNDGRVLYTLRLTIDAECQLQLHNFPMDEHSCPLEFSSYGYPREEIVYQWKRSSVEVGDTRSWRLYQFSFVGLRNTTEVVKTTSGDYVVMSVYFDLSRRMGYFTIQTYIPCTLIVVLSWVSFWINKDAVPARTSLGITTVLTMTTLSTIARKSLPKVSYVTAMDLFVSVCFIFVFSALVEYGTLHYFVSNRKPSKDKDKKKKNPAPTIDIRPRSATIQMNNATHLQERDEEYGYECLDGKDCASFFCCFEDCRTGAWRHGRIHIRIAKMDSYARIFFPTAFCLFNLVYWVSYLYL
α6β3γ2 GABAA receptors, sequence (P30191 20-453): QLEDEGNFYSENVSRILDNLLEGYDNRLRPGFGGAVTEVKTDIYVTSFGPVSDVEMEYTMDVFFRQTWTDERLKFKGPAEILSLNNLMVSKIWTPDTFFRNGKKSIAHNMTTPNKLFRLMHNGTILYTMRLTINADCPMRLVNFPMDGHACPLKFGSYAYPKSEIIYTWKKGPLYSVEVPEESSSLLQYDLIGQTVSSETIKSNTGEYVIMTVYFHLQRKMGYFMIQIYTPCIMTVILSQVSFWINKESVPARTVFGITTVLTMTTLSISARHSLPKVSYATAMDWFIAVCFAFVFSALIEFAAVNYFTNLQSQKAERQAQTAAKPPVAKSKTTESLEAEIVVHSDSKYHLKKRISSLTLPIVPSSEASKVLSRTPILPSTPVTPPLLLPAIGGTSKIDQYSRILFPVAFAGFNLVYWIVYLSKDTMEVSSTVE
α6β3γ2 GABAA receptors, sequence (P63079 26-473): as the sequence (P63079 26-473) above
α6β3γ2 GABAA receptors, sequence (P18508 39-466 partner): as the sequence (P18508 39-466 partner) above
α1β3 receptors, sequence (P62813 28-455): as the sequence (P62813 28-455) above
α1β3 receptors, sequence (P63079 26-473): as the sequence (P63079 26-473) above
α5β3γ2 GABAA receptors, sequence (P19969 32-464 limits assumed): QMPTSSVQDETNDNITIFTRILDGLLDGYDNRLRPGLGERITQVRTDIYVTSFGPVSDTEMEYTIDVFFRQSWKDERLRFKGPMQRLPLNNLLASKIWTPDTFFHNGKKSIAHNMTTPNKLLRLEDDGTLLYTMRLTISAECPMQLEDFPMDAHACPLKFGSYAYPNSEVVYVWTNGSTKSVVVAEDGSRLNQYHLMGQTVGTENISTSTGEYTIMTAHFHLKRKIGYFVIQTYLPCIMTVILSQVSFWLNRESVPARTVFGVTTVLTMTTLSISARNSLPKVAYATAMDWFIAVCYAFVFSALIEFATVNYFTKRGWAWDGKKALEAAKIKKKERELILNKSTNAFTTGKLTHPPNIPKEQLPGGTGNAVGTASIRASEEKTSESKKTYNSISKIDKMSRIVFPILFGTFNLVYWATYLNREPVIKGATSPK
α5β3γ2 GABAA receptors, sequence (P63079 26-473): as the sequence (P63079 26-473) above
α5β3γ2 GABAA receptors, sequence (P18508 39-466 partner): as the sequence (P18508 39-466 partner) above
α6+/γ2− BZ site, sequence (P30191 20-453): as the sequence (P30191 20-453) above
α6+/γ2− BZ site, sequence (P18508 39-466): as the sequence (P18508 39-466 partner) above

O=C1C2C=Nc3ccccc3C2=NN1c1ccccc1 (stereo not shown) [CGS8216]
concentrations displacing [3H]‐flunitrazepam and [3H]‐diazepam binding [1]: subnanomolar

COc1cccc(-n2nc3c4cc(Cl)ccc4[nH]cc-3c2=O)c1 [Compound 3, 8‐chloro‐2‐(3‐methoxyphenyl)‐2H,3H,5H‐pyrazolo[4,3‐c]quinolin‐3‐one]
EC50 (α6β3γ2 GABAA receptors): 3100 nM
% modulation of GABA EC3–5 currents (α6β3γ2 GABAA receptors; α6β3γ2, 10 μM compound concentration, control GABA EC3–5 = 100%): around 300%
type of modulation (α1β3γ2 GABAA receptors): null (silent) modulator
effect on positive GABA current modulation by compound 2 (1 μM) (α1β3γ2 GABAA receptors; co-application of 10 and 30 μM): reduced the modulatory effect of compound 2
modulatory activity [2]: completely abolished

COc1ccccc1-n1nc2c3cc(Cl)ccc3[nH]cc-2c1=O [Compound 4, 8‐chloro‐2‐(2‐methoxyphenyl)‐2H,3H,5H‐pyrazolo[4,3‐c]quinolin‐3‐one]
effect on modulation elicited by compound 3 (3 μM) (α6β3γ2 GABAA receptors; α6β3γ2, co-application up to 30 μM): unable to abolish the modulatory effect
modulatory activity (α5β3γ2 GABAA receptors): weak negative modulatory activity
solubility [3]: 30 µM (≈ 9.77 µg/mL)
positive allosteric modulation (PAM) activity [4]: abolished any positive allosteric modulation (PAM) activity

Cc1cccc(-n2nc3c4cc(Cl)ccc4[nH]cc-3c2=O)c1 [Compound 5, 8‐chloro‐2‐(3‐methylphenyl)‐2H,3H,5H‐pyrazolo‐[4,3‐c]quinolin‐3‐one]
% modulation of GABA EC3–5 currents (α6β3γ2 GABAA receptors; [6]): more than 150%
modulation of GABA EC3–5 currents in screening of compounds 5–9, in words (α6β3γ2 GABAA receptors; α6β3γ2): strongest modulation
% modulation of GABA EC3–5 currents (α1β3γ2 GABAA receptors): 210.7 ± 17%
modulatory effects in α1β3γ2 and α1β3 (α1β3 receptors): overlapping

Nc1cccc(-n2nc3c4cc(Cl)ccc4[nH]cc-3c2=O)c1 [Compound 8, 2‐(3‐aminophenyl)‐8‐chloro‐2H,3H,5H‐pyrazolo[4,3‐c]quinolin‐3‐one]
modulation of GABA EC3–5 currents in screening of compounds 5–9, in words (α6β3γ2 GABAA receptors; α6β3γ2): strongest modulation

O=C(O)c1cccc(-n2nc3c4cc(Cl)ccc4[nH]cc-3c2=O)c1 [Compound 9, 3‐(8‐chloro‐3‐oxo‐2H,3H,5H‐pyrazolo[4,3‐c]quinolin‐2‐yl)benzoic acid]
% modulation of GABA EC3–5 currents (α6β3γ2 GABAA receptors; [6]): more than 150%
modulation of GABA EC3–5 currents in screening of compounds 5–9, in words (α6β3γ2 GABAA receptors; α6β3γ2): strongest modulation
type of modulation (α1β3γ2 GABAA receptors): negative allosteric modulation
% modulation of GABA EC3–5 currents (α1β3γ2 GABAA receptors): 17.9 ± 7.4%
modulatory effects in α1β3γ2 and α1β3 (α1β3 receptors): overlapping

COc1ccc(-n2nc3c4ccc(OC)cc4[nH]cc-3c2=O)cc1 [PZ‐II‐029]
residual modulatory activity, % of control GABA currents [5]: roughly 200%

CCOC(=O)c1ncn2c1CN(C)C(=O)c1cc(N=[N+]=[N-])ccc1-2 [[3H]Ro15-4513]
Kd (α6+/γ2− BZ site): 1.4 ± 0.1 nM
